The source of these data is ChEMBL document CHEMBL1124697, “A new family of water-soluble, third generation antitumor platinum complexes” (J Med Chem, 1989).

The nature of data set [1]: Water solubility was determined. Type of data set: ADME. Particulars: buffer.
The test system of data set [2] is B16. The data set is described as follows: Percent increase in life span when compound administered at 25 mg/kg against B-16 melanoma cells in […] mice. Format: functional, organism-based. Also noted: dose 25 mg/kg. The following applies: Mus musculus. The essentials:
(§1)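 B-16 melanoma in […] mice; compounds given ip daily on days 1–9 relative to tumor inoculation, animals followed 60 days. Read-out median % increase in life span over controls at optimal dose with % survivors; activity threshold ILS ≥25%; ≥15% reduction in ILS or body weight versus controls rated toxic.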

Data set [3] has as its system B16. The data set is described as follows: Percent survivors when compound administered at 25 mg/kg against B-16 melanoma cells in […] mice. Format: functional, organism-based. Also noted: dose 25 mg/kg. The following applies: Mus musculus. The essentials: (§2)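 Median % increase in life span versus controls and % survivors are recorded at the optimal dose. ILS ≥25% counts as active, and a ≥15% reduction in ILS or body weight counts as toxic.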

In data set [4] the test system is P388. The data set is described as follows: Percent survivors when compound administered at 200 mg/kg against P388 leukemia cells in BDF1 mice. Format: functional, organism-based. More on the design: dose 200 mg/kg. The following applies: Mus musculus. In short, it runs like this:
(§3)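 BDF1 mice inoculated with P388, L1210 or cisplatin-resistant L1210 leukemia. Compound given ip on days 1, 5 and 9 relative to tumor inoculation, and mice observed for 30 days. Median % increase in life span over controls and % survivors are reported at the optimal dose. Activity requires ILS ≥25%. Toxicity is rated when ILS or body weight is reduced by ≥15%.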

For data set [5], the system named is P388. The data set is described as follows: Percent increase in life span when compound administered at 200 mg/kg against P388 leukemia cells in BDF1 mice. Format: functional, organism-based. Particulars: Mus musculus. More on the design: dose 200 mg/kg.
For data set [6], the system named is P388. Kind of data set: Percent survivors when compound administered at 12.5 mg/kg against P388 leukemia cells in BDF1 mice. The following applies: Mus musculus. Type of data set: functional, organism-based. More on the design: dose 12.5 mg/kg. The essentials:
as §3

Data set [7] has as its system P388. The data set is described as follows: Percent increase in life span when compound administered at 12.5 mg/kg against P388 leukemia cells in BDF1 mice. Format: functional, organism-based. More on the design: dose 12.5 mg/kg. The following applies: Mus musculus. In short, it runs like this:
(§4)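 BDF1 mice bearing P388, L1210 or cisplatin-resistant L1210 leukemia; ip dosing on days 1, 5 and 9 relative to tumor inoculation, 30-day observation. Median % ILS over controls at optimal dose plus % survivors; ≥25% ILS counted as active, ≥15% reduction in ILS or body weight over controls rated toxic.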

In data set [8] the test system is B16. Kind of data set: Percent increase in life span when compound administered at 12.5 mg/kg against B-16 melanoma cells in […] mice. Type of data set: functional. Particulars: Mus musculus. The essentials: as §2
Data set [9] has as its system B16. The data set is described as follows: Percent survivors when compound administered at 12.5 mg/kg against B-16 melanoma cells in […] mice. Format: functional. Particulars: Mus musculus. The essentials: as §2
For data set [10], the system named is Colon 26. The data set is described as follows: Percent in life span when compound administered at 25 mg/kg against Colon 26 cells in balb/C mice. Type of data set: functional, organism-based. More on the design: dose 25 mg/kg. The following applies: Mus musculus. In short, it runs like this:
(§5)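 Colon 26 in Balb/C mice. Test agents given ip on days 1, 5 and 9 relative to tumor inoculation; mice observed 30 days. Median % increase in life span at optimal dose, with % survivors noted; ILS ≥25% over controls required for activity; ILS or body weight reduced ≥15% versus controls rated toxic.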

Data set [11] deals with Colon 26. The data set is described as follows: Percent survivors when compound administered at 25 mg/kg against Colon 26 cells in balb/C mice. Type of data set: functional, organism-based. Also noted: dose 25 mg/kg. The following applies: Mus musculus. In short, it runs like this: (§6)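 Colon 26 tumor in Balb/C mice. Dosing ip on days 1, 5 and 9 after tumor inoculation, with a 30-day observation period. Readouts are median % increase in life span over control mice and % survivors, given at the optimal dose. Activity threshold is ILS ≥25%. A ≥15% drop in ILS or body weight is rated toxic.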

In data set [12] the test system is L1210. Kind of data set: Percent survivors when compound administered at 25 mg/kg against L1210 leukemia cells in BDF1 mice. Format: functional, organism-based. Also noted: dose 25 mg/kg. Particulars: Mus musculus. The essentials: as §3
The test system of data set [13] is L1210. Kind of data set: Percent increase in life span when compound administered at 25 mg/kg against L1210 leukemia cells in BDF1 mice. Format: functional, organism-based. More on the design: dose 25 mg/kg. The following applies: Mus musculus. The essentials:
as §4

The test system of data set [14] is L1210. Kind of data set: Percent increase in life span when compound administered at 25 mg/kg against L1210 cisplatin resistant leukemia cells in BDF1 mice. Format: functional, organism-based. Also noted: dose 25 mg/kg. The following applies: Mus musculus. In short, it runs like this:
as §4

The test system of data set [15] is L1210. Kind of data set: Percent survivors when compound administered at 25 mg/kg against L1210 cisplatin resistant leukemia cells in BDF1 mice. More on the design: dose 25 mg/kg. Type of data set: functional, organism-based. Particulars: Mus musculus. In short, it runs like this:
as §3

The subject of data set [16] is P388. Kind of data set: Percent survivors when compound administered at 25 mg/kg against P388 leukemia cells in BDF1 mice. Type of data set: functional. The following applies: Mus musculus. The essentials: as §3
Data set [17] has as its system P388. Kind of data set: Percent increase in life span when compound administered at 25 mg/kg against P388 leukemia cells in BDF1 mice. Type of data set: functional. Particulars: Mus musculus. In short, it runs like this:
as §3

Data set [18] relates to Colon 26. Kind of data set: Percent in life span when compound administered at 6.2 mg/kg against Colon 26 cells in balb/C mice. Type of data set: functional, organism-based. Also noted: dose 6.2 mg/kg. The following applies: Mus musculus. In short, it runs like this: as §5
Data set [19] has as its system Colon 26. The data set is described as follows: Percent survivors when compound administered at 6.2 mg/kg against Colon 26 cells in balb/C mice. Type of data set: functional, organism-based. More on the design: dose 6.2 mg/kg. Particulars: Mus musculus. In short, it runs like this:
as §6

For data set [20], the system named is L1210. The data set is described as follows: Percent survivors when compound administered at 12.5 mg/kg against L1210 leukemia cells in BDF1 mice. Type of data set: functional, organism-based. The following applies: Mus musculus. Also noted: dose 12.5 mg/kg. In short, it runs like this:
as §3

Data set [21] has as its system P388. Kind of data set: Percent survivors when compound administered at 25.5 mg/kg against P388 leukemia cells in BDF1 mice. Format: functional, organism-based. Also noted: dose 25.5 mg/kg. Particulars: Mus musculus. The essentials:
as §3

Data set [22] deals with P388. The data set is described as follows: Percent increase in life span when compound administered at 25.5 mg/kg against P388 leukemia cells in BDF1 mice. Type of data set: functional, organism-based. Also noted: dose 25.5 mg/kg. The following applies: Mus musculus. The essentials:
as §4

In data set [23] the test system is B16. Kind of data set: Percent increase in life span when compound administered at 0.4 mg/kg against B-16 melanoma cells in […] mice. Format: functional, organism-based. Particulars: Mus musculus. More on the design: dose 0.4 mg/kg. The essentials: as §1
The test system of data set [24] is B16. The data set is described as follows: Percent survivors when compound administered at 0.4 mg/kg against B-16 melanoma cells in […] mice. More on the design: dose 0.4 mg/kg. The following applies: Mus musculus. Format: functional, organism-based. The essentials: as §2
Data set [25] relates to Colon 26. The data set is described as follows: Percent in life span when compound administered at 1 mg/kg againstColon 26 cells in balb/C mice. The following applies: Mus musculus. More on the design: dose 1 mg/kg. Type of data set: functional, organism-based. The essentials:
as §5

Data set [26] has as its system Colon 26. The data set is described as follows: Percent survivors when compound administered at 1 mg/kg againstColon 26 cells in balb/C mice. Also noted: dose 1 mg/kg. The following applies: Mus musculus. Type of data set: functional, organism-based. The essentials: as §6
Data set [27] deals with L1210. The data set is described as follows: Percent increase in life span when compound administered at 6.2 mg/kg against L1210 leukemia cells in BDF1 mice. More on the design: dose 6.2 mg/kg. The following applies: Mus musculus. Format: functional, organism-based. The essentials:
as §4

The test system of data set [28] is L1210. Kind of data set: Percent increase in life span when compound administered at 50 mg/kg against L1210 cisplatin resistant leukemia cells in BDF1 mice; IA=inactive. Type of data set: functional, organism-based. More on the design: dose 50 mg/kg. Particulars: Mus musculus. The essentials: as §4
For data set [29], the system named is L1210. The data set is described as follows: Percent survivors when compound administered at 50 mg/kg against L1210 cisplatin resistant leukemia cells in BDF1 mice; IA=inactive. Format: functional, organism-based. Also noted: dose 50 mg/kg. The following applies: Mus musculus. The essentials:
as §3

The subject of data set [30] is P388. The data set is described as follows: Percent survivors when compound administered at 6.2 mg/kg against P388 leukemia cells in BDF1 mice. Type of data set: functional, organism-based. Also noted: dose 6.2 mg/kg. The following applies: Mus musculus. In short, it runs like this: as §3
For data set [31], the system named is P388. Kind of data set: Percent increase in life span when compound administered at 6.2 mg/kg against P388 leukemia cells in BDF1 mice. Also noted: dose 6.2 mg/kg. Particulars: Mus musculus. Format: functional, organism-based. In short, it runs like this:
as §4

Calls of active or inactive are those of the source.

As for “Platinum:3,3-Dichloro-8,15-dioxa-2,4-diaza-dispiro[5.2.5.2]hexadecane”, the Water solubility in data set [1] amounted to 200 µg/mL.

On to “Platinum:Formic acid 9-formyloxy-3-methyl-2,4-dioxa-8,10-diaza-spiro[5.5]undec-9-yl ester”, for which the Increase in the data set with B16 [2] was determined as 62%; in the data set on P388 [5], 173%. Further, the results for the Survivors with B16 [3] and in the data set on P388 [4] were 0% and 5%, respectively.

On to “Platinum:9,9-Dichloro-3-methyl-2,4-dioxa-8,10-diaza-spiro[5.5]undecane”, for which the Survivors with P388 [6] was 1%. In the data set on P388 [7], this substance yielded an Increase of 136%.

Turning to “Platinum:2,4,10,15-Tetraoxa-8,16-diaza-dispiro[5.2.6.2]heptadecane-11,14-dione”, the Increase with B16 [8] is 56%; with Colon 26 [10], 46%; in the data set on L1210 [13] it was 110%; with L1210 [14], 44%; in the data set on P388 [17] it was 120%. The Survivors was found to be 0% in the data set with B16 [9]; 0% in the data set with Colon 26 [11]; 1% in the data set on L1210 [12]; 0% in the data set on L1210 [15]; 1% in the data set with P388 [16].

Turning to “Platinum:8,8-Dichloro-1,3-dioxa-7,9-diaza-spiro[4.5]decane”, the Increase in the data set on Colon 26 [18] was found to be 50%; with P388 [22], 160%. The Survivors with Colon 26 [19], in the data set on L1210 [20] and in the data set on P388 [21] was 0% in each case.

Turning to CISPLATIN, the Increase in the data set with B16 [23] stood at 36%; in the data set with Colon 26 [25], 47%; in the data set with L1210 [27], 96%; in the data set on P388 [31] it was 140%. Moreover, the Survivors in the data set on B16 [24] stood at 0%; with Colon 26 [26], 17%; in the data set with P388 [30], 17%. In the data set with L1210 [28], the Increase result was “inactive”. Also, the Survivors entry in the data set with L1210 [29] was “inactive”.
